In ChEMBL document CHEMBL2406960, “Epimeric methylsulfinyladenosine derivatives from the marine ascidian Herdmania momus” (Bioorg Med Chem Lett, 2013):

Legend:
rhinovirus B14 = assay: Antiviral activity against Human rhinovirus 14 infected in human HeLa cells assessed as inhibition of virus-induced cytopathic effect by MTT assay; format: functional, organism-based; conditions: Rhinovirus B
Procedure, shortened: (§1)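 Confluent HeLa monolayers, in duplicate, got samples (20 mg/mL DMSO stock) diluted in MEM/2% FBS, then virus at 200 CCID50 per well, and were incubated under CO2. Protection was read by MTT and by microscopic inspection. EC50 was the concentration protecting 50% of cells from virus-induced cytotoxicity.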

[1] = Antiviral activity against Human rhinovirus 71 infected in human HeLa cells assessed as inhibition of virus-induced cytopathic effect by MTT assay; format: functional, cell-based, Human rhinovirus A71; conditions: Rhinovirus A; procedure, shortened: as §1
Coxsackievirus B1 = assay: Antiviral activity against Human coxsackievirus B1 infected in human HeLa cells assessed as inhibition of virus-induced cytopathic effect by MTT assay; format: functional, organism-based; conditions: Enterovirus B; procedure, shortened: as §1
[2] = Antiviral activity against Human rhinovirus 17 infected in human HeLa cells assessed as inhibition of virus-induced cytopathic effect by MTT assay; format: functional, cell-based, Human rhinovirus B17; conditions: Rhinovirus B; procedure, shortened: as §1
Poliovirus 3 = assay: Antiviral activity against Human poliovirus 3 infected in human HeLa cells assessed as inhibition of virus-induced cytopathic effect by MTT assay; format: functional, organism-based; conditions: Enterovirus C
Procedure, shortened: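 Confluent HeLa cells in 96-well plates, in duplicate; samples (20 mg/mL DMSO stock) diluted in MEM/2% FBS, then virus added at 200 CCID50 per well; incubated in CO2 incubator. Protection of cells from virus cytopathic effect read by MTT absorbance and microscopy; EC50 = concentration protecting 50% of cells. Cytotoxicity on mock-infected cells, CC50 = 50% absorbance reduction.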

Coxsackievirus B3 = assay: Antiviral activity against Human coxsackievirus B3 infected in human HeLa cells assessed as inhibition of virus-induced cytopathic effect by MTT assay; format: functional, organism-based; conditions: Enterovirus B; procedure, shortened: as §1
[3] = Cytotoxicity against human HeLa cells by MTT assay; format: cell-based
Procedure, shortened: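 Mock-infected confluent HeLa cells were treated in duplicate with samples (20 mg/mL DMSO stock) diluted in MEM/2% FBS and incubated under CO2. Viability was read by MTT plus microscopy. CC50 was the concentration that cut mock-infected control absorbance by 50%.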

C[S+]([O-])C[C@H]1O[C@@H](n2cnc3c(N)ncnc32)[C@H](O)[C@@H]1OC(=O)c1c[nH]c2cc(Br)c(O)cc12 (some centres undefined)
> 100 µg/mL: EC50 (rhinovirus B14) | EC50 [1] | EC50 (Coxsackievirus B1) | EC50 [2] | EC50 (Poliovirus 3) | EC50 (Coxsackievirus B3) | CC50 [3]

C[S+]([O-])C[C@H]1O[C@@H](n2cnc3c(N)ncnc32)[C@H](OC(=O)c2c[nH]c3cc(Br)c(O)cc23)[C@@H]1O (mixture of isomers)
> 100 µg/mL: EC50 (rhinovirus B14) | EC50 [1] | EC50 (Coxsackievirus B1) | EC50 [2] | EC50 (Poliovirus 3) | EC50 (Coxsackievirus B3) | CC50 [3]
